# Compound activity from PubChem.
# Only some compounds are listed: those with a hit (about 3.8% of all), similar ones and a draw of the others.
# Exocytosis inh = blocks lytic granule exocytosis | TALL-104 LAMP-1 surface exposure, flow cytometry; cells stimulated with thapsigargin and PMA | inhibition, % at 10 µM | hit rate 0.66% among 360,000 | AID 651702;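 active means inhibition above about 55%, limit read from the data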
# MPTP inh = permeability transition pore inhibition. AID 602449. isolated mouse mitochondria, Ca2+ swelling absorbance, 30 min. hit rate 1.4% among 360,000. inhibition, % at 10 µM;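 active means inhibition of 50% or more, scaled per plate between neutral and stimulator controls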;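 further: 0% = DMSO wells given calcium and 100% = 1 mM EGTA wells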
# Beta2AR agonist = activates human beta-2 adrenergic receptor causing internalization | P07550 | Am2.2-beta2AR cells, FAP receptor internalization, flow cytometry | response, % (test concentration not listed) | hit rate 0.43% among 340,000 | AID 504454;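 active means response above a set limit, near 3 SD of response in nonfluorescent compounds, cut at about 42% in these data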
# Target sequence (P07550 whole entry, looked up): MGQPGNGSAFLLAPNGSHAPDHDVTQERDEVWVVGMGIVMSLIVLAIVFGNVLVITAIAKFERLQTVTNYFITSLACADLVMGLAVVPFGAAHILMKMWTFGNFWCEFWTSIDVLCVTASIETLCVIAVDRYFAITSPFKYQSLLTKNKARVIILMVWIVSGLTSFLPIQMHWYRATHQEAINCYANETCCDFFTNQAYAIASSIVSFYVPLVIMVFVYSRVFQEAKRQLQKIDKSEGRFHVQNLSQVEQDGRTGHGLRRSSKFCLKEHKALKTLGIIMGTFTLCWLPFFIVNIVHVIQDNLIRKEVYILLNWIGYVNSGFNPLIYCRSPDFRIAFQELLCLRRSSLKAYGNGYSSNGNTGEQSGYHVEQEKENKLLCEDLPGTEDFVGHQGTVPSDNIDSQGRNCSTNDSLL
# T cell modulator = T cell immune modulation candidate | 2C CD8+ T cell-vesicle binding, flow cytometry; active compounds read low | response (vesicle binding), % at 7 µM | hit rate 0.068% among 330,000;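 active means response, share of CD8 T cells binding vesicles, and their 90th percentile fluorescence all below set limits, cut at about 80% in these data, passing the limit was not always enough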;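 further: values below 100% mean blocked vesicle binding to the CD8+ T cells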
#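 Assay system: 2C TCR transgenic mouse naive CD8+ T cells, MACS-purified | Read-out: CD8+ gate FL2 mean fluorescence as % of same-row positive control | Signal: High-throughput flow cytometry with anti-B7-1 and anti-CD8 staining | Timing: Binding step 1.5 h, 37 °C, antibody labelling 20 min, ice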
# rCAG RNA binder = r(CAG) repeat RNA binding. hit rate 1.3% among 370,000. inhibition, % at 3 µM. TO-PRO-1 dye displacement fluorescence. AID 651821;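 active means inhibition above the plate cutoff, the mean of all test compounds on that plate plus 3 SD, cut at about 35% in these data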;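 further: 0% = DMSO alone and 100% = 100 µM mitoxantrone as full dye displacement; higher means more dye released from RNA so lower well fluorescence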
# V-ATPase pHluor = yeast V-ATPase proton transport regulation by pHLuorin | response, % at 10 µM | hit rate 0.37% among 350,000 | S. cerevisiae, pHLuorin cytosolic pH fluorescence; in the data active means response mostly above about 7.3%, no sharp cut-off; inactive means mostly below about 5.4%; further: actives read high
# VATPase regulator = modulates yeast V-ATPase proton transport. response, % at 10 µM. hit rate 2% among 980. S. cerevisiae pHLuorin cytosolic pH. shares compounds with V-ATPase pHluor; in the data active means response above about 24%;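 further: plate controls were vehicle wells for no effect and positive control wells for full effect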
# Starred values were filed as active, the others as inactive; i = inactive; nt = no result shown.
SMILES,Exocytosis inh,MPTP inh,Beta2AR agonist,T cell modulator,rCAG RNA binder,V-ATPase pHluor,VATPase regulator
O=C(N/N=C/c1ccc(N2CCOCC2)cc1)c1ccc(NS(=O)(=O)c2cccs2)cc1,-5,-2,-6,142,19,0,nt
CCOC(=O)CC(=O)CSc1nnc2c(n1)[nH]c1ccccc12,-3,0,-6,327,11,-3,-1
Cc1csc(NC(=O)CSc2nncn2C)n1,0,1,-3,296,-2,13*,-2
CN1OC[C@@H]2CN(C(=S)Nc3cc(C(F)(F)F)cc(C(F)(F)F)c3)[C@H](c3ccccc3Br)C[C@@H]21,nt,nt,nt,nt,-1,nt,nt
O=C(NC1CCCC1)[C@@H]1CCCN1C(=O)[C@@H](NS(=O)(=O)c1ccc(F)cc1F)c1ccccc1,nt,nt,nt,nt,2,nt,nt
CC(C)OP(=O)(OC(C)C)C(NC(=O)c1cccc([N+](=O)[O-])c1)C(N)=O (stereo not drawn),-2,1,3,0,-4,9,3
CCOC(=O)[C@@H]1CSCCS(=O)(=O)N1C(=O)[C@H](CC(C)C)NC(=O)OC(C)(C)C,nt,nt,nt,nt,-4,nt,nt
COc1ccc(-c2nnc(S/C(=C/c3ccc(Cl)cc3)C(=O)O)o2)cc1,9,0,14,262,8,-1,nt
C/C(=N\NC(=S)NC1CCCCC1)c1cccc(C(F)(F)F)c1,-5,6,2,209,-2,13*,2
O=C(c1c(F)cccc1F)N1CCC(Oc2cccnc2)CC1,nt,nt,nt,nt,0,nt,nt
CCOC(=O)[C@@]12CCCC3=C1N(CCC3)C(=O)[C@H]2CC(=O)NCCC(C)C,nt,nt,nt,nt,-2,nt,nt
COc1cc(OC)c(NC(=O)c2sc3ncn(CC(=O)N4CCOCC4)c(=O)c3c2C)cc1Cl,11,-2,-5,236,4,6.4*,-12
CCCSc1cc(NCCOC(C)=O)c([N+](=O)[O-])c2nonc12,-4,2,-4,261,1,3,nt
O=C(NCCc1cccs1)c1ccc(Cl)c(Cl)c1,-2,-2,-1,199,-5,8.8*,1
CC(Oc1ccc(S(=O)(=O)N2CCCC2)cc1[N+](=O)[O-])C(=O)N(C)c1ccccc1 (stereo not drawn),6,-2,-1,611,-5,0,nt
CCC(C)[C@H](NC(=O)OC(C)(C)C)C(=O)N[C@@H](Cc1ccccc1)C(=O)OC (stereo partly drawn),nt,nt,nt,nt,-2,nt,nt
Cc1cccc(-c2cccc3c4c([nH]c23)[C@@H]2C[C@H](N(C)C(=O)Nc3ccccc3)[C@H]([C@H](C)O)CN2CC4)c1,nt,nt,nt,nt,6,nt,nt
CCOC(=S)SCC(=O)N1CCc2cc(OC)c(OC)cc2C1C1C(=O)CC(C)(C)CC1=O (stereo not drawn),1,1,3,183,-1,20*,-3
COc1nccnc1NS(=O)(=O)c1ccc(N=Cc2c(C)[nH]n(-c3ccccc3)c2=O)cc1,3,1,3,348,10,13,nt
O=C(CN1CCN(c2ccccc2)CC1)N1N=CCC1c1ccccc1 (stereo not drawn),4,0,23,140,-2,24*,-3
CCN1C(=O)C(CC(=O)Nc2ccc(OC)cc2)N(CCCN2CCN(c3ccc(F)cc3)CC2)C1=S (stereo not drawn),5,41,27,85,-3,13*,3
O=C(Sc1nnc(-c2ccccc2)o1)N1c2ccccc2Sc2ccccc21,4,-1,-6,293,2,-1,-2
CCOC(=O)[C@@]12CCC3=C1N(CCC3)C(=O)[C@H](CC(=O)NCCCN1CCCC1=O)C2,nt,nt,nt,nt,-1,nt,nt
Cc1cc(N2CCN(S(C)(=O)=O)C[C@@H]2C)ccc1N1CCN(Cc2ccccc2)[C@@H](C)C1,nt,nt,nt,nt,3,nt,nt
COC(=O)C1=C(C)N(Cc2ccc(C(F)(F)F)cc2)C(=NCc2ccccc2)NC1c1ccc(C(F)(F)F)cc1 (stereo not drawn),nt,nt,nt,nt,8,nt,nt
SMILES,Exocytosis inh,MPTP inh,Beta2AR agonist,T cell modulator,rCAG RNA binder,V-ATPase pHluor,VATPase regulator
CC(=O)Nc1ccc(NC(=O)CSc2nnc(NC(=O)Cc3ccc(F)cc3)s2)cc1,0,0,3,135,5,8.3*,2
COC(=O)C1CN(Cc2ccccc2)CCS(=O)(=O)N1Cc1cn(Cc2cccc(Cl)c2)nn1 (stereo not drawn),nt,nt,nt,nt,11,nt,nt
CC(C)C(NC(=O)c1ccccc1NC(=O)c1ccccc1)C(=O)NCCCn1ccnc1 (stereo not drawn),-15,2,3,155,nt,9.5*,1
Cn1c(SCc2ccc(C(C)(C)C)cc2)nnc1-c1ccco1,nt,nt,nt,nt,-1,nt,nt
CCOC(=O)Nc1c2ccccc2nc2ccccc12,5,0,-4,91,4,-2,-48
COc1ccc(CCCC(=O)N/N=C\c2cccs2)cc1,-2,0,6,337,-2,8.6*,-1
C[C@@H]1C=CCCO[C@]12C(=O)Nc1ccccc12,nt,nt,nt,nt,1,nt,nt
O=S1(=O)C=CCN1Cc1cn(Cc2ccccc2)nn1,nt,nt,nt,nt,0,nt,nt
O=C(CSC1=NCCS1)Nc1ccc(F)cc1,-4,-1,-3,374,-2,0,-1
O=C(CCCN1Cc2ccccc2C1)c1ccc(F)cc1,-6,0,-10,156,-12,3,-8
O=C(NC1CCCCC1)c1c(O)nc2sccn2c1=O,2,-1,11,413,2,12*,28*
Cc1ccc2nc(-c3ccc(NC(=O)CCN4C(=O)c5ccccc5C4=O)cc3)sc2c1,-3,4,15,339,6,-1,nt
O=C(N[C@H](C(=O)N1CCC[C@H]1C(=O)NC1CCCC1)C1CCCCC1)c1ccco1,nt,nt,nt,nt,-2,nt,nt
CSc1nc(N)c(NC(=O)c2ccc(Br)o2)c(=O)[nH]1,-2,2,-2,428,-2,11*,3
CC1Cc2ccccc2N1S(=O)(=O)c1cccc(C(=O)NCCCn2ccnc2)c1 (stereo not drawn),2,7,-6,186,-4,10*,-1
CO/N=C/c1ccc(N2CCN(C(=O)c3ccc(F)cc3)CC2)c([N+](=O)[O-])c1,2,9,-1,261,0,9,nt
COc1cccc(NC(=O)C(OC(=O)/C=C/c2ccc3c(c2)OCO3)c2ccccc2)c1 (stereo not drawn),0,4,4,283,11,11*,0
O=C1CC(NC(=O)C(F)(F)F)=NN1c1ccccc1,0,-1,7,132,6,3,nt
COc1nc(Cl)cn(-c2ccc(Cl)cc2)c1=O,-5,0,2,150,-2,-3,-1
Cc1cc(C)c(NC(=O)CSc2ccc(-c3ccccn3)nn2)c(C)c1,-1,-1,-1,346,-2,11*,0
O=C(Cc1cccs1)NC1CCCCN(Cc2ccc(Cl)cc2)C1=O (stereo not drawn),nt,nt,nt,nt,4,nt,nt
N#CC1=C(N)N(c2ccccc2)C2=C(C(=O)CCC2)C1c1ccsc1 (stereo not drawn),4,2,1,383,9,10*,-3
Cc1ccc(OCC(=O)Nc2ccc(S(=O)(=O)Nc3onc(C)c3C)cc2)cc1,-1,-2,4,308,27,-6,nt
Cc1nc2ccc(NC(=O)c3c(Cl)cccc3Cl)cc2c(=O)[nH]1,nt,nt,nt,nt,0,nt,nt
CN1CCN(CCCC(=O)c2ccc(F)cc2)CC1,3,-1,5,819,1,4,0
